Published values collected from several papers.
Protocols differ between the studies behind these lines.
Effect on: cell growth or viability

SMILES | cell line | technique | concentration | time | endpoint | result
CC(C)(C)CC(C)(C)Nc1c(-c2cccnc2)nc2ncccn12 | MDA-MB-231 | MTT | 25 µM | 48 h | viability | 85.2%
C[C@]1(CO)[C@H]2CC[C@@H]3CN(Cc4ccco4)[C@@H](C4=CCOC4=O)C[C@H]3[C@]2(C)CC[C@H]1O | MRC5 | ATP luminescence | 25 µM | 72 h | cell death | -0.1%
CC(C)(C)CC(C)(C)Nc1c(-c2ccccc2)nc2ncccn12 | MDA-MB-231 | MTT | 25 µM | 48 h | viability | 58.2%
COc1ccc(COc2ccc(NC(=O)NC[C@H]3O[C@H](n4cc(C)c(=O)[nH]c4=O)C[C@@H]3O)cc2)cc1 | MRC5 |  |  |  | CC50 | > 50 µM
C[C@]1(CO)[C@H]2CC[C@@H]3CN(Cc4cccs4)[C@@H](C4=CCOC4=O)C[C@H]3[C@]2(C)CC[C@H]1O | MRC5 | ATP luminescence | 25 µM | 72 h | cell death | -7.4%
COc1cc(OC)c2c(=O)cc(-c3ccc(N(C)C)cc3)oc2c1-c1c(OC)cc(OC)c2c(=O)cc(-c3ccc(N(C)C)cc3)oc12 | HS27 | MTT |  | 24 h | CC50 | > 200 µM
COc1ccc(-c2nc3ncccn3c2NC(C)(C)CC(C)(C)C)cc1O | MDA-MB-231 | MTT | 25 µM | 48 h | viability | 67.3%
COc1cc(OC)c2c(=O)cc(-c3ccc(Br)cc3)oc2c1 | HS27 | MTT |  | 24 h | CC50 | > 200 µM
NCC(NC(=O)c1ccc(-c2ccc(C(F)(F)F)c(F)c2)[nH]1)c1nc(CO)cs1 (stereo not drawn) | U87.CD4.CXCR4 | XTT |  | 72 h | CC50 | 35 µM
CCCCN1C[C@H]2CC[C@@H]3[C@]4(C)COC(C)(C)O[C@@H]4CC[C@@]3(C)[C@@H]2C[C@@H]1C1=CCOC1=O | MRC5 | ATP luminescence | 25 µM | 72 h | cell death | 33.7%
COc1cc(C)cc2oc(-c3ccc(N(C)C)cc3)cc(=O)c12 | HS27 | MTT |  | 24 h | CC50 | 141 µM
COc1cc2ccc(=O)oc2cc1OC | MRC5 | MTT |  | 24 h | IC50 | > 100 µM
